Only some compounds are listed: those with a hit (about 3% of all), similar ones and a draw of the others.
NPY Y1 blocker – NPY-Y1 receptor antagonists, primary screen, cell-based | Neuropeptide Y receptor type 1 (Homo sapiens), P25929 | HEK293-CNG Y1 cells, membrane potential fluorescence; NPY at EC95, then isoproterenol | inhibition, % at 3.6 µM | 200,000 compounds, 1% hits;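 active = inhibition above the campaign mean inhibition of all tested compounds plus 3 SD, cut at about 20% in these data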
Target sequence (P25929 whole entry, looked up): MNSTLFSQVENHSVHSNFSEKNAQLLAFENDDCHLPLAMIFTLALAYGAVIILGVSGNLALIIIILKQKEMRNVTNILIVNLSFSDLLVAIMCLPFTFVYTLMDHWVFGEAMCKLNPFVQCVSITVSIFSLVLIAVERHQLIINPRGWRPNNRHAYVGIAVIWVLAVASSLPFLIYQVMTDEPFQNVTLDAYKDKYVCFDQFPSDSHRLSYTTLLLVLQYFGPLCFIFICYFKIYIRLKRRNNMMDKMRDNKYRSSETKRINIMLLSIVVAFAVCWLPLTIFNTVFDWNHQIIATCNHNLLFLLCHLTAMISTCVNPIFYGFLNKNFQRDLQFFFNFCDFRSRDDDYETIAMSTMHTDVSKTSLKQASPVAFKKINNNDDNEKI
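Material: Y1- and CNG-channel-expressing HEK293 cells / Probe or stimulus: NPY 25 nM then isoproterenol 1 µM plus Ro 20-1724 25 µM / Doses: 3.6 µM single dose, DMSO 0.4% / Schedule: compound incubation 1 h at room temperature, readout 45 min post-stimulation / Signal: membrane potential fluorescence / Benchmarks: isoproterenol-only wells as full block versus NPY-plus-isoproterenol wells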
NPY2 pot ag – NPY-Y2 potentiators or agonists, primary screen, cell-based | Neuropeptide Y receptor type 2 (Homo sapiens), P49146 | cells expressing NPY-Y2, potentiator/agonist read-out | activation, % at 3.6 µM | 220,000 compounds, 0.45% hits; in the data active = activation above about 27%;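 note: cells stimulated with NPY near EC25 plus isoproterenol at EC100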
Wee1 stabilizer – Wee1 degradation inhibitors, primary screen, cell-based, HeLa, Wee1K328M-luciferase, luminescence | Wee1-like protein kinase (Homo sapiens), P30291 | HeLa Luc-Wee1K328M stability; 100% = proteasome inhibitor MG132 effect | reporter increase, % at 5 µM | 220,000 compounds, 1.2% hits | AID 1321, 2008;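 active = activation above the mean of all tested compounds plus 3 SD, set per screening run, cut at about 8.8% in these data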;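 note: cells exposed to compound for 20 h before luminescence read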
Hsp70 activator – Hsp70 transcriptional activators, primary screen, cell-based, HeLa, Hsp70 promoter luciferase, luminescence, 10 µM | HeLa Hsp70 promoter luciferase reporter; scaled: vehicle 0, proteasome-inhibitor control 100% | activation, % at 10 µM | 200,000 compounds, 0.04% hits;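 active = activation above the mean across all tested compounds plus 3 SD, cutoff set per campaign, cut at about 5.5% in these data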
NPY1 pot ag – NPY-Y1 receptor potentiators or agonists, primary screen, cell-based | 220,000 compounds, 0.37% hits | NPY-Y1 expressing cells, potentiator/agonist activation | activation, % at 3.6 µM; in the data active = activation above about 33%, passing the limit was not always enough;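 note: cells stimulated with NPY at EC10 then isoproterenol at EC100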
NPY Y2 blocker – NPY-Y2 receptor antagonists, primary screen, cell-based. 140,000 compounds, 0.99% hits. inhibition, % at 2.7 µM. Neuropeptide Y receptor type 2 (Homo sapiens), P49146. NPY-Y2 expressing cells, antagonist mode
NPY1 antag conf – NPY-Y1 receptor antagonists, retest of hits, confirmation, HEK293-CNG cells, membrane potential fluorescence, triplicate. shares compounds with NPY Y1 blocker. cAMP; NPY challenge against isoproterenol-raised cAMP. inhibition, % at 3.6 µM. 1,200 compounds, 21% hits; in the data active = inhibition above about 20%
NPY-Y2 antag ct – NPY-Y2 receptor antagonists, selectivity check, confirmation, counter-screen for NPY-Y1 antagonist project, HEK293-CNG cells, membrane potential fluorescence, triplicate; shares compounds with NPY Y1 blocker; antagonism; cells given NPY, then isoproterenol; inhibition, % at 3.6 µM; 1,200 compounds, 28% hits
Large screens that a line does not name were inactive (follow-up assays come after a bar, where shown). Cut-off read from the data, not from the text of the source, unless noted: active = inhibition above about 17%; inactive = the rest.

COc1ccc(-n2c(CCC(=O)O)ccc2-c2ccccc2)cc1	NPY Y1 blocker 27 (no result: NPY Y2 blocker) | NPY1 antag conf inactive | NPY-Y2 antag ct inactive
[O-][n+]1c2ccc3nonc3c2nn1-c1ccccc1Cl	none
COc1cccc(NC(=O)NC(C)C2CC3CCC2C3)c1 (stereo not given)	NPY Y1 blocker 24 (no result: NPY Y2 blocker) | NPY1 antag conf inactive | NPY-Y2 antag ct 34
Cc1ccccc1NC(=S)NC(=O)c1cc(-c2ccccc2)nc2ccccc12	NPY Y1 blocker 21 | NPY1 antag conf 28 | NPY-Y2 antag ct 38
Cc1nc2cc(N3CCCCC3)c(NC(=O)c3cccnc3)cc2c(=O)n1Cc1ccccc1	NPY Y1 blocker 23 | NPY1 antag conf inactive | NPY-Y2 antag ct inactive
COc1ccc(-c2noc(CCCOc3ccccc3)n2)cc1OC	NPY Y1 blocker 25 | NPY1 antag conf inactive | NPY-Y2 antag ct inactive
N=c1c(C(=O)NCc2ccc(F)cc2)cc2c(=O)n3ccccc3nc2n1Cc1ccco1	none
COc1cc(/C=N/N(C)C)ccc1OC(=O)c1cccs1	none (no result: NPY Y2 blocker)
Cc1ccccc1OCc1nc2ccccc2c(=O)n1NC(=O)c1ccco1	NPY Y1 blocker 20 | NPY1 antag conf inactive | NPY-Y2 antag ct inactive
COc1ccc(-c2noc(CN3CCCCC3c3nccn3C)n2)cc1 (stereo not given)	NPY Y1 blocker 42 (no result: NPY Y2 blocker) | NPY1 antag conf 30 | NPY-Y2 antag ct inactive
O=C(NC1CCCC1)C1CCN(C(=O)c2ccc(-c3ccccc3)cc2)CC1	none (no result: NPY Y2 blocker)
CC(=O)c1ccc(NC(=O)c2ccc(S(=O)(=O)c3ccccc3)cc2)cc1	none
c1ccc(-c2ccccc2OCCCN2CCCCCC2)cc1	NPY Y1 blocker 26 (no result: NPY Y2 blocker) | NPY1 antag conf inactive | NPY-Y2 antag ct inactive
Cc1cc(NC(=O)CSc2nc3ccccc3c(=O)n2C2CCCC2)no1	NPY Y1 blocker 33 | NPY1 antag conf inactive | NPY-Y2 antag ct inactive
CCCCC(=O)NCCNC(=O)c1cc(OCC(F)(F)F)ccc1OCC(F)(F)F	none
O=C(c1cnc(N2CCN(c3ccccn3)CC2)c2ccccc12)N1CCN(c2cccc(Cl)c2)CC1	none (no result: NPY Y2 blocker)
CCCSc1nc(-n2ncc(C#N)c2N)c2c3c(sc2n1)CCC(C)C3 (stereo not given)	NPY Y1 blocker 21 | NPY1 antag conf inactive | NPY-Y2 antag ct inactive
O=c1c2c3c(sc2nc2n1CCCCC2)CCCCC3	none
O=C(NC(N1CCOCC1)C(Cl)(Cl)Cl)c1ccc(F)cc1 (stereo not given)	NPY Y1 blocker 53 (no result: NPY Y2 blocker) | NPY1 antag conf inactive | NPY-Y2 antag ct inactive
O=C(COc1ccc(Br)cc1CNC1CCCCC1)NCCc1ccccc1	NPY Y1 blocker 27 (no result: NPY Y2 blocker) | NPY1 antag conf inactive | NPY-Y2 antag ct inactive
O=C(O)CSc1ccc2ccccc2n1	NPY Y1 blocker 20 | NPY1 antag conf inactive | NPY-Y2 antag ct inactive
CC(=O)Nc1ccc(C=C(C(C)=O)C(C)=O)cc1	none (no result: NPY Y1 blocker, Hsp70 activator, NPY Y2 blocker)
O=C(OCC(=O)N1N=C(c2ccc(Cl)cc2)CC1c1ccco1)c1ccccc1O (stereo not given)	NPY Y1 blocker 22 | NPY1 antag conf inactive | NPY-Y2 antag ct inactive
O=C(NC(=S)Nc1ccc(CN2CCCCC2)cc1)c1cccc(OCc2ccccc2)c1	NPY Y1 blocker 42 (no result: NPY Y2 blocker) | NPY1 antag conf 42 | NPY-Y2 antag ct 53
Cc1ccc(-n2cc(CNCC3CC(=O)N(C4CC4)C3)c(-c3cccc(C)c3)n2)cc1 (stereo not given)	NPY Y1 blocker 22 (no result: NPY Y2 blocker) | NPY1 antag conf inactive | NPY-Y2 antag ct inactive
CCOC(=O)c1cc[nH]c1C	none (no result: NPY Y2 blocker)
Cc1cc(-c2[nH]nc3c2C(c2cccc(O)c2)C(C#N)=C(N)O3)c(C)s1 (stereo not given)	none
